Rows were chosen to be rich in hits. Some 1.9% of all compounds tested hit in one or more screens of this group.
DSG3 Ab inh: inhibitors of pemphigus antibody binding to human desmoglein-3; 310,000 tested, 0.48% active; AID 588358; DSG3-coupled beads, scFv-anti-DSG3-GFP binding, flow cytometry; active compounds read low; binding (percent of control), % at 10 µM; P32926;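 active means binding more than 3 SD below its plate's average and above zero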;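 further: hits lower antibody fragment binding to DSG3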
Target sequence (P32926 whole entry, looked up, the tested form may be a part): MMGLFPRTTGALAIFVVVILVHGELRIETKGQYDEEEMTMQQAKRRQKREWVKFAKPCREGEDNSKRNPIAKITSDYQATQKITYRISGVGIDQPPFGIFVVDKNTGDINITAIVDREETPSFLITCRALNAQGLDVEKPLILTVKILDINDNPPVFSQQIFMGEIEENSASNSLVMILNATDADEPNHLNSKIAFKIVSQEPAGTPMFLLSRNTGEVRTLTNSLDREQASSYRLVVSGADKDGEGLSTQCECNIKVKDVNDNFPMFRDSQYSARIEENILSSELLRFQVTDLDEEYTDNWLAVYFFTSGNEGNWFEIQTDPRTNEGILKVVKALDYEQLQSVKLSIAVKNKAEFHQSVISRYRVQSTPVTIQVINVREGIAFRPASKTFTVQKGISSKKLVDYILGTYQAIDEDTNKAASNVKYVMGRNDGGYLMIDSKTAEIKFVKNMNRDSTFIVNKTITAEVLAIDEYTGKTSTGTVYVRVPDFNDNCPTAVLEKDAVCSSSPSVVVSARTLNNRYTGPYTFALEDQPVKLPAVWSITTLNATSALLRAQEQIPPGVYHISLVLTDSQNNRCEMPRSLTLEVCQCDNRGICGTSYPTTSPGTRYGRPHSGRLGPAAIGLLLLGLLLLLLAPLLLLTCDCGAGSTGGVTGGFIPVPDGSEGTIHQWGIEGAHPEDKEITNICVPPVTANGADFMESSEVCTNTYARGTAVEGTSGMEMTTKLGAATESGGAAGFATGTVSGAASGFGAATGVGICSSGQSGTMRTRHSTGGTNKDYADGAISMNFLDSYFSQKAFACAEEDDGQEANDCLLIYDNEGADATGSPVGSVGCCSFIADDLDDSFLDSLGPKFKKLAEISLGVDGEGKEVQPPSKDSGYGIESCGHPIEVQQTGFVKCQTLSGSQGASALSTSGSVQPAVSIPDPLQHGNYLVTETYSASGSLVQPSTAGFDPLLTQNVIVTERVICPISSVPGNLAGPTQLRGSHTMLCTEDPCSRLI
Rce1 inhib: inhibitors of yeast Ras-converting enzyme; Q03530; yeast membranes, quenched prenylated peptide cleavage fluorescence; calls only; 290,000 tested, 0.27% active;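 active means fall in fluorescence gain of 50% or more versus controls, with final raw signal at or below 3038400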;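 further: plate controls were neutral control wells for no effect and wells lacking membranes for full effect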
NadD inh: NadD (S. aureus) enzyme inhibition. purified NadD enzyme, colorimetric absorbance read-out. inhibition, % at 20 µM. 360,000 tested, 0.78% active. AID 602399; in the data active means inhibition above about 26%
HCV core dimer: blocks dimerization of HCV core protein. TR-FRET GST/Flag-core106 dimerization, 1536-well. inhibition, % at 5 µM. 300,000 tested, 0.33% active;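 active means inhibition above the mean of all tested compounds plus 3 SD, set per screening campaign, cut at about 45% in these data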
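Material: GST/Flag-tagged HCV core106 proteins. Incubation: 4 h, 22.5 °C incubation. Read-out basis: inhibition (%) from 671 over 617 nm ratio. Measured by: TR-FRET, excitation 340 nm, emission 617 and 671 nm.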
TbMetRS inhib: blocks T. brucei methionyl-tRNA synthetase activity; purified T. brucei MetRS, ATP depletion, Kinase-Glo luminescence; 360,000 tested, 0.4% active; inhibition, % at 11.9 µM; AID 624268;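 active means inhibition above a per-plate cutoff of the control wells' mean inhibition plus 3 SD, cut at about 5.5% in these data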;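 further: 0% = DMSO wells median and 100% = median of wells with control inhibitor compound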
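Material – parasite MetRS enzyme · Medium – HEPES-MgCl2-KCl buffer plus DTT, spermine, BSA, pyrophosphatase · Reagent – ATP, methionine and E. coli bulk tRNA substrates · Times – 15 min enzyme-compound preincubation, 2 h reaction, 10 min detection, 25 °C · Measured by – luminescence of leftover ATP · Evaluation – percent inhibition relative to median high and low control wells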
NadD conf: NadD (S. aureus) inhibition, single concentration confirmation; purified S. aureus NadD, colorimetric enzyme assay; shares compounds with NadD inh; inhibition, % at 20 µM; 2,000 tested, 13% active; AID 624309; in the data active means inhibition mostly above about 42%, no sharp cut-off; inactive means mostly below about 42%
Active calls of the source: *; i = inactive; . = no result given.

SMILES	DSG3 Ab inh	Rce1 inhib	NadD inh	HCV core dimer	TbMetRS inhib	NadD conf
CCc1ccccc1NC(=O)CCN1C(=O)C2C3CCC(C3)C2C1=O (configuration not stated)	96.8	i	3.5	2.2	-0.3	.
COCCn1c(-c2ccc(-c3ccc([N+](=O)[O-])cc3Br)o2)nc2c1c(=O)[nH]c(=O)n2CC(C)C	78.0*	i	43.7*	27.2	-0.2	5.8
O=C(c1ccccn1)N(Cc1cc2ccccc2[nH]c1=O)C1CCCCC1	.	i	0.8	-2.7	-0.1	.
O=C(Nc1ccc(C2=NCCN2)cc1)c1ccc(C(=O)Nc2ccc(C3=NCCN3)cc2)c([N+](=O)[O-])c1	101.6	i	50.4*	18.1	-0.9	22.2
CCN1CCN(C(=O)CCN2C(=O)COc3ccc(C)cc32)CC1	.	i	2.5	-1.6	-1.6	.
Cc1ccc(Cc2cnc(NC(=O)/C(C#N)=C/c3ccc(-c4ccc([N+](=O)[O-])cc4)o3)s2)cc1	61.4	i	47.7*	20.4	-0.6	4.1
Cc1cc(/C=N/NC(=O)c2cc3ccccc3o2)c(C)n1C	99.4	i	34.8*	26.4	-0.5	19.4
CCCN(CCC)S(=O)(=O)c1ccc(C(=O)NNc2nc(-c3ccccc3)c3cc(Br)ccc3n2)cc1	93.1	i	36.0*	23.7	0.2	3.1
CC(C)CNC(=O)C1Nc2ccc(OC(F)(F)F)cc2C2C=CCC12 (configuration not stated)	93.5	i	2.6	8.4	-0.2	.
COc1cc(NC(=O)COc2ccc(Cl)cc2)ccc1-c1cc2ccccc2oc1=O	94.2	i	38.1*	33.3	-0.1	5.2
CCc1ccc(C2=NNC(=Nc3cccc(S(=O)(=O)N(C)C)c3)SC2)cc1	90.3	i	34.1*	6.2	-0.4	24.2
CN(CCc1ccccn1)S(=O)(=O)c1ccccc1F	98.2	i	0.2	-1.0	-1.3	.
CC1CCCN(C(=S)SCC(=O)c2cc(Br)cc(Br)c2O)C1 (configuration not stated)	114.4	i	64.3*	3.1	-0.4	10.2
Nc1c(C(=O)c2ccccc2)sc2snc(SCC(=O)c3ccccc3)c12	231.1	i	36.9*	19.1	-0.4	3.3
O=C(CSc1nnc2scc(-c3ccccc3)n12)Nc1nsc(-c2ccc(Cl)cc2)n1	100.7	i	41.0*	19.1	0.0	10.1
CCC1CCCCN1c1ccc([N+](=O)[O-])cc1/C=N/NC(=O)Cn1c2ccccc2c(=O)c2ccccc21 (configuration not stated)	88.7	i	51.0*	47.2*	-0.2	3.3
COc1ccc(-c2csc(NC(=O)c3ccc(S(=O)(=O)N4CCc5ccccc5C4)cc3)n2)cc1	116.4	i	16.7	27.6	-0.3	.
Cc1cc(NC(=O)CCCn2nc([N+](=O)[O-])c(Br)c2C)no1	104.4	i	-6.4	-4.1	-0.3	.
CC(C)n1cc(/C=N\NC(=O)c2cc3c(ccc4ccccc43)o2)c2ccccc21	98.9	.	32.9*	.	0.5	2.3
Cn1nc([N+](=O)[O-])nc1Oc1ccccc1C(=O)N1CCOCC1	93.7	i	-3.0	8.6	-0.9	.
Nc1c(C(=O)Nc2ccc(Cl)c(C(=O)O)c2)sc2nc3c(cc12)CCCC3	95.1	i	7.0	-1.9	-0.1	.
N#C/C(=C/c1ccc(-c2ccc([N+](=O)[O-])cc2)o1)C(=O)Nc1nc(-c2cccs2)cs1	74.2*	.	48.3*	.	-0.3	6.0
COc1cc2oc(=O)cc(CN3CCN(c4ccccc4F)CC3)c2cc1Cl	.	.	38.9*	.	-1.3	21.5
Cc1noc(C)c1NC(=O)N(C)C[C@H]1Oc2ccc(NS(=O)(=O)c3cn(C)cn3)cc2C(=O)N([C@H](C)CO)C[C@@H]1C	102.8	.	4.6	.	-0.1	.
Cc1ccccc1-n1c(O)cc(=O)[nH]c1=S	88.3	.	1.8	-6.7	-0.3	.
SMILES	DSG3 Ab inh	Rce1 inhib	NadD inh	HCV core dimer	TbMetRS inhib	NadD conf
CCOC(=O)c1cc(-c2ccco2)nc2c1c(C)nn2-c1ccccc1	93.2	i	33.3*	58.7*	-0.5	8.0
CC(C)CC(C(=O)Nc1oc(-c2ccco2)c(-c2ccco2)c1C#N)N1C(=O)c2ccccc2C1=O (configuration not stated)	.	i	48.0*	20.4	0.5	46.7*
CCCCCC(=O)NNC(=O)Nc1ccccc1	105.4	i	-3.8	2.5	0.3	.
O=C(N/N=C/c1cccc(C(F)(F)F)c1)c1ccccc1O	.	i	3.0	-1.0	0.9	.
N#CC1=C(N)NC(SCC(=O)c2ccc(Cl)cc2)=C(C#N)C12CCCC2	108.1	i	33.0*	3.5	0.1	38.1
O=C(OCC(=O)N1CCOCC1)c1ccc2c(c1)OCCO2	72.1	i	-1.5	-8.4	-1.0	.
COc1cccc(NC(=O)C(OC(=O)c2cnc(C)cn2)c2ccccc2)c1 (configuration not stated)	95.1	i	3.6	5.0	-0.4	.
CCOC(=O)c1cc(-c2ccccc2)sc1NC(=O)C(C)N1C(=O)NC(C)(c2ccc(Cl)cc2)C1=O (configuration not stated)	87.6	i	30.0*	31.8	0.2	-7.7
COc1ccccc1C(=O)NCCC(=O)N1CC=C(c2ccccc2)CC1	107.9	i	42.0*	4.3	-0.8	8.1
Cc1ccc(C(C)(C)C)cc1S(=O)(=O)N1CCC(C(=O)N2CCN(c3ccc(O)cc3)CC2)CC1	110.8	.	67.0*	.	-0.4	17.1
Cc1ccc(CONS(=O)(=O)c2cc(C)ccc2C)cc1	104.5	.	-5.1	.	-0.9	.
O=C(N[C@@H]1C/C=C\C[C@H](CC(=O)N(CCO)Cc2ccccc2)C(=O)N[C@@H](Cc2c[nH]c3ccccc23)COC1=O)OCC1c2ccccc2-c2ccccc21	96.9	.	34.3*	.	0.6	22.9
CS(=O)(=O)N1CCN(c2ccccc2NC(=O)c2cc(Br)ccc2Cl)CC1	97.9	.	-7.5	4.2	-0.3	.
O=c1[nH]c(C2CCCN(S(=O)(=O)c3ccccc3Cl)C2)nc2c1nnn2Cc1ccc2c(c1)OCCO2 (configuration not stated)	76.9*	i	37.4*	14.4	-0.3	35.1
C[C@H]1COc2c(C3(N)CC3)c(F)cc3c(=O)c(C(=O)O)cn1c23	.	i	.	4.2	.	.
COC(=O)c1c(NC(=O)COC(=O)c2ccc(NC(=O)CC#N)cc2)sc2c1CCCCC2	.	i	81.6*	62.1*	0.9	24.8
COC(=O)/C(=N/Nc1ccccc1)N1CCCc2ccccc21	139.4	i	-1.9	-6.7	-0.6	.
COc1ccc(/C=C/C(=O)N2CCN(c3ccccc3)CC2)cc1S(=O)(=O)N1CCOCC1	99.5	i	0.7	-5.7	0.4	.
COc1ccccc1CCNC(=O)C1CCC(=O)N(Cc2cccc(F)c2)C1 (configuration not stated)	102.4	i	-0.5	.	-0.6	.
COCCN(C(=O)Cc1cccs1)C(C(=O)NC1CCCC1)c1cc(OC)c(OC)c(OC)c1 (configuration not stated)	95.9	i	-11.5	-1.9	-0.9	.
CCn1cc(/C=N/NC(=O)c2cc3c(ccc4ccccc43)o2)c2ccccc21	95.4	i	35.5*	30.0	0.4	48.5*

Screening results deposited in PubChem BioAssay by several laboratories.
